Tested on: HEK-293T
Test: Multiplex assay against HEK293T
Assay type: toxicity, cell-based
Conditions: human
In short: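 Compound was added to live cells that had been stained at seeding with Hoechst33342, BioTracker Green Microtubule Cytoskeleton Dye, MitoTracker Red and Annexin V Alexa Fluor 680, and imaging followed on a CQ1 microscope at 37°C and 5% CO2. CellPathfinder machine-learning gating divided cells into Hoechst high-intensity objects or normal cells, normal cells into healthy, pyknosed or fragmented nuclei, and pyknosed cells into mitotic or apoptotic. Tubulin, mitochondrial-mass and membrane-permeability phenotypes are per cents of healthy-nucleus cells.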

[1] = 12 h, 1 µM, compound concentration 1 uM, replicate 1
[2] = 12 h, 1 µM, compound concentration 1 uM, replicate 2
[3] = 12 h, 10 µM, compound concentration 10 uM, replicate 1
[4] = 12 h, 10 µM, compound concentration 10 uM, replicate 2
[5] = 24 h, 1 µM, compound concentration 1 uM, replicate 1
[6] = 24 h, 1 µM, compound concentration 1 uM, replicate 2
[7] = 24 h, 10 µM, compound concentration 10 uM, replicate 1
[8] = 24 h, 10 µM, compound concentration 10 uM, replicate 2
[9] = 48 h, 1 µM, compound concentration 1 uM, replicate 1
[10] = 48 h, 1 µM, compound concentration 1 uM, replicate 2
[11] = 48 h, 10 µM, compound concentration 10 uM, replicate 1
[12] = 48 h, 10 µM, compound concentration 10 uM, replicate 2

`Cc1ccc(F)cc1C(=O)Nc1ccc(C(=O)N2Cc3cccn3Cc3ccccc32)c(Cl)c1` [LIXIVAPTAN] was tested, and the “Population Apoptotic (%)” value [1] was 36%, the “Population Fragmented Nuclei (%)” value [1] was 5% and the “Population Healthy Nuclei (%)” value [1] was 83%. For the same compound, the “Population Hoechst High Intensity Objects (%)” value [1] was 7%, the “Population Membrane Permeable-Phenotype (%)” value [1] was 0% and the “Population Mitochondria Different-Phenotype (%)” value [1] was 45%. For the same compound, the “Population Mitotic Cells (%)” value [1] was 63%, the “Population Normal (%)” value [1] was 92% and the “Population Pyknosed Nuclei (%)” value [1] was 10%. The “Population Tubulin-Different-Phenotype (%)” value [1] was 38%, the “Total Cell Count” value [1] was 486 and the “Population Apoptotic (%)” value [2] was 40%. For the same compound, the “Population Fragmented Nuclei (%)” value [2] was 6%, the “Population Healthy Nuclei (%)” value [2] was 74% and the “Population Hoechst High Intensity Objects (%)” value [2] was 5%. For the same compound, the “Population Mitochondria Different-Phenotype (%)” value [2] was 57%, the “Population Mitotic Cells (%)” value [2] was 60% and the “Population Normal (%)” value [2] was 94%. For the same compound, the “Population Pyknosed Nuclei (%)” value [2] was 19%, the “Population Tubulin-Different-Phenotype (%)” value [2] was 32% and the “Total Cell Count” value [2] was 335. The “Population Apoptotic (%)” value [3] was 46%, the “Population Fragmented Nuclei (%)” value [3] was 6% and the “Population Healthy Nuclei (%)” value [3] was 70%. For the same compound, the “Population Hoechst High Intensity Objects (%)” value [3] was 10%, the “Population Membrane Permeable-Phenotype (%)” value [3] was 0% and the “Population Mitochondria Different-Phenotype (%)” value [3] was 75%. The “Population Mitotic Cells (%)” value [3] was 53%, the “Population Normal (%)” value [3] was 89% and the “Population Pyknosed Nuclei (%)” value [3] was 22%. For the same compound, the “Population Tubulin-Different-Phenotype (%)” value [3] was 78%, the “Total Cell Count” value [3] was 339 and the “Population Apoptotic (%)” value [4] was 50%. For the same compound, the “Population Healthy Nuclei (%)” value [4] was 67%, the “Population Hoechst High Intensity Objects (%)” value [4] was 6% and the “Population Membrane Permeable-Phenotype (%)” value [4] was 1%. The “Population Mitochondria Different-Phenotype (%)” value [4] was 81%, the “Population Mitotic Cells (%)” value [4] was 50% and the “Population Normal (%)” value [4] was 93%. For the same compound, the “Population Pyknosed Nuclei (%)” value [4] was 25%, the “Population Tubulin-Different-Phenotype (%)” value [4] was 67% and the “Total Cell Count” value [4] was 357. For the same compound, the “Population Apoptotic (%)” value [5] was 30%, the “Population Fragmented Nuclei (%)” value [5] was 9% and the “Population Healthy Nuclei (%)” value [5] was 77%. For the same compound, the “Population Hoechst High Intensity Objects (%)” value [5] was 5%, the “Population Membrane Permeable-Phenotype (%)” value [5] was 0% and the “Population Mitochondria Different-Phenotype (%)” value [5] was 30%. For the same compound, the “Population Mitotic Cells (%)” value [5] was 69%, the “Population Normal (%)” value [5] was 94% and the “Population Pyknosed Nuclei (%)” value [5] was 13%. The “Population Tubulin-Different-Phenotype (%)” value [5] was 24%, the “Total Cell Count” value [5] was 595 and the “Population Apoptotic (%)” value [6] was 36%. For the same compound, the “Population Fragmented Nuclei (%)” value [6] was 10%, the “Population Healthy Nuclei (%)” value [6] was 76% and the “Population Hoechst High Intensity Objects (%)” value [6] was 7%. For the same compound, the “Population Mitochondria Different-Phenotype (%)” value [6] was 42%, the “Population Mitotic Cells (%)” value [6] was 63% and the “Population Normal (%)” value [6] was 92%. The “Population Tubulin-Different-Phenotype (%)” value [6] was 22%, the “Total Cell Count” value [6] was 423 and the “Population Apoptotic (%)” value [7] was 37%. The “Population Fragmented Nuclei (%)” value [7] was 5%, the “Population Healthy Nuclei (%)” value [7] was 69% and the “Population Hoechst High Intensity Objects (%)” value [7] was 7%. For the same compound, the “Population Membrane Permeable-Phenotype (%)” value [7] was 0%, the “Population Mitochondria Different-Phenotype (%)” value [7] was 74% and the “Population Mitotic Cells (%)” value [7] was 62%. The “Population Normal (%)” value [7] was 92%, the “Population Pyknosed Nuclei (%)” value [7] was 24% and the “Population Tubulin-Different-Phenotype (%)” value [7] was 71%. For the same compound, the “Total Cell Count” value [7] was 392, the “Population Apoptotic (%)” value [8] was 58% and the “Population Fragmented Nuclei (%)” value [8] was 8%. The “Population Healthy Nuclei (%)” value [8] was 72%, the “Population Hoechst High Intensity Objects (%)” value [8] was 6% and the “Population Mitochondria Different-Phenotype (%)” value [8] was 78%. For the same compound, the “Population Mitotic Cells (%)” value [8] was 41%, the “Population Normal (%)” value [8] was 93% and the “Population Pyknosed Nuclei (%)” value [8] was 19%. For the same compound, the “Population Tubulin-Different-Phenotype (%)” value [8] was 69%, the “Total Cell Count” value [8] was 401 and the “Population Apoptotic (%)” value [9] was 22%. For the same compound, the “Population Fragmented Nuclei (%)” value [9] was 12%, the “Population Healthy Nuclei (%)” value [9] was 80% and the “Population Hoechst High Intensity Objects (%)” value [9] was 2%. For the same compound, the “Population Membrane Permeable-Phenotype (%)” value [9] was 0%, the “Population Mitochondria Different-Phenotype (%)” value [9] was 19% and the “Population Mitotic Cells (%)” value [9] was 77%. For the same compound, the “Population Normal (%)” value [9] was 97%, the “Population Pyknosed Nuclei (%)” value [9] was 6% and the “Population Tubulin-Different-Phenotype (%)” value [9] was 17%. For the same compound, the “Total Cell Count” value [9] was 995, the “Population Apoptotic (%)” value [10] was 17% and the “Population Hoechst High Intensity Objects (%)” value [10] was 4%. For the same compound, the “Population Mitochondria Different-Phenotype (%)” value [10] was 24%, the “Population Mitotic Cells (%)” value [10] was 82% and the “Population Normal (%)” value [10] was 95%. The “Population Pyknosed Nuclei (%)” value [10] was 7%, the “Population Tubulin-Different-Phenotype (%)” value [10] was 21% and the “Total Cell Count” value [10] was 643. For the same compound, the “Population Apoptotic (%)” value [11] was 43%, the “Population Fragmented Nuclei (%)” value [11] was 9% and the “Population Healthy Nuclei (%)” value [11] was 74%. The “Population Hoechst High Intensity Objects (%)” value [11] was 7%, the “Population Membrane Permeable-Phenotype (%)” value [11] was 0% and the “Population Mitochondria Different-Phenotype (%)” value [11] was 72%. For the same compound, the “Population Mitotic Cells (%)” value [11] was 56%, the “Population Normal (%)” value [11] was 92% and the “Population Pyknosed Nuclei (%)” value [11] was 16%. The “Population Tubulin-Different-Phenotype (%)” value [11] was 69%, the “Total Cell Count” value [11] was 489 and the “Population Apoptotic (%)” value [12] was 46%. The “Population Fragmented Nuclei (%)” value [12] was 11%, the “Population Hoechst High Intensity Objects (%)” value [12] was 8% and the “Population Mitochondria Different-Phenotype (%)” value [12] was 71%. The “Population Mitotic Cells (%)” value [12] was 53%, the “Population Normal (%)” value [12] was 91% and the “Population Pyknosed Nuclei (%)” value [12] was 14%. The “Population Tubulin-Different-Phenotype (%)” value [12] was 59% and the “Total Cell Count” value [12] was 437.
